pIC50: −log10 of the molar value. Values belong to the compound of their own block, whether it stands above or below them. Calls of active or inactive are those of the source. No cut-off for these calls is given here.
Legend:
L5178Y = assay: Antiproliferative activity against mouse L5178Y cells after 24 hrs by MTT assay; format: functional, cell-based; conditions: for pIC50: Mus musculus, L5178Y, 24 h, read-out: IC50; for IC50: l5178y
Summary of the method: (§1)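 Microplate MTT proliferation read-out, scored against untreated controls; each experiment run in triplicate.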

K562 [1] = assay: Antiproliferative activity against human K562 cells up to 365 uM after 24 hrs by MTT assay; format: functional, cell-based
A2780 [2] = assay: Antiproliferative activity against human A2780 cells after 24 hrs by MTT assay; format: functional, cell-based; conditions: for pIC50: Homo sapiens, A2780, 24 h, read-out: IC50; for IC50: a2780; summary of the method: as §1
A2780 [3] = assay: Antiproliferative activity against human cisplatin resistant A2780 cells after 24 hrs by MTT assay; format: functional, cell-based; conditions: for pIC50: Homo sapiens, A2780, 24 h, read-out: IC50; for IC50: a2780; summary of the method: as §1
[4] = target: RAC-alpha serine/threonine-protein kinase (Homo sapiens, UniProt P31749); assay: Inhibition of recombinant AKT1 assessed as 33Pi incorporation after 60 mins by scintillation counting
Summary of the method: (§2)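 Recombinant kinase with GSK3(14-27) substrate in 70 mM HEPES-NaOH pH 7.5, 3 mM MgCl2, 3 mM MnCl2, Na-orthovanadate, 1.2 mM DTT, PEG, 1 µM [γ-33P]-ATP. Incubated 30 °C, 60 min, stopped with 2% H3PO4, washed with 0.9% NaCl, 33Pi counted. IC50 from residual activity over 10 concentrations in singlicate.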

[5] = target: ALK tyrosine kinase receptor (Homo sapiens, UniProt Q9UM73); assay: Inhibition of recombinant ALK assessed as 33Pi incorporation after 60 mins by scintillation counting
Summary of the method: (§3)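 Tyrosine kinases assayed on poly(Glu,Tyr) in 70 mM HEPES-NaOH pH 7.5, 3 mM MgCl2, 3 mM MnCl2, orthovanadate, 1.2 mM DTT, PEG, 1 µM [γ-33P]-ATP; 30 °C for 60 min, then 2% H3PO4 stop, saline wash, 33Pi scintillation. IC50 derived from residual activity at 10 concentrations in singlicate.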

[6] = target: NUAK family SNF1-like kinase 1 (Homo sapiens, UniProt O60285); assay: (§4) Inhibition of recombinant ARK5 assessed as 33Pi incorporation after 60 mins by scintillation counting
Summary of the method: (§5)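 Kinase reaction uses RBER-CHKtide as substrate in HEPES-NaOH pH 7.5 (70 mM) with 3 mM each MgCl2 and MnCl2, orthovanadate, 1.2 mM DTT, PEG and 1 µM [γ-33P]-ATP. Run at 30 °C for 60 min, quenched in 2% H3PO4, saline-washed, scintillation-counted. Residual activity at 10 concentrations (singlicate) gives IC50.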

Aurora kinase B = Aurora kinase B (Homo sapiens, UniProt Q96GD4); assay: Inhibition of recombinant Aurora-b assessed as 33Pi incorporation after 60 mins by scintillation counting
Summary of the method: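 Substrate tetra(LRRWSLG) with recombinant Aurora-B. Buffer is 70 mM HEPES-NaOH pH 7.5, 3 mM MgCl2, 3 mM MnCl2, orthovanadate, 1.2 mM DTT, PEG, with 1 µM [γ-33P]-ATP. After 60 min at 30 °C, 2% H3PO4 stop, NaCl washes, 33Pi counted. IC50 fitted from 10 singlicate concentrations.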

[7] = target: Tyrosine-protein kinase receptor UFO (Homo sapiens, UniProt P30530); assay: (§6) Inhibition of recombinant AXL assessed as 33Pi incorporation after 60 mins by scintillation counting; summary of the method: as §3
Focal adhesion kinase 1 = Focal adhesion kinase 1 (Homo sapiens, UniProt Q05397); assay: Inhibition of recombinant FAK assessed as 33Pi incorporation after 60 mins by scintillation counting; summary of the method: as §3
[8] = target: Insulin-like growth factor 1 receptor (Homo sapiens, UniProt P08069); assay: Inhibition of recombinant IGF1-R assessed as 33Pi incorporation after 60 mins by scintillation counting; summary of the method: as §3
[9] = target: Dual specificity mitogen-activated protein kinase kinase 1 (Homo sapiens, UniProt Q02750); assay: Inhibition of wild type MEK1 assessed as 33Pi incorporation after 60 mins by scintillation counting
Summary of the method: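 ERK2-KR is the substrate for wild-type MEK1 in 70 mM HEPES-NaOH pH 7.5 containing 3 mM MgCl2, 3 mM MnCl2, orthovanadate, 1.2 mM DTT, PEG and 1 µM [γ-33P]-ATP. Reaction runs 60 min at 30 °C and is stopped with 2% H3PO4; incorporated 33Pi is counted after washing. IC50 comes from 10 concentrations tested once each.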

[10] = target: Hepatocyte growth factor receptor (Homo sapiens, UniProt P08581); assay: Inhibition of wild type MET assessed as 33Pi incorporation after 60 mins by scintillation counting
Summary of the method: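 Wild-type MET phosphorylates poly(Ala,Glu,Lys,Tyr) in HEPES-NaOH pH 7.5 (70 mM) with 3 mM MgCl2, 3 mM MnCl2, orthovanadate, 1.2 mM DTT, PEG, 1 µM [γ-33P]-ATP, at 30 °C for 60 min. Stop with 2% H3PO4, wash, scintillation count. IC50 from residual activity at 10 singlicate concentrations.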

[11] = target: Serine/threonine-protein kinase Nek2 (Homo sapiens, UniProt P51955); assay: (§7) Inhibition of recombinant NEK2 assessed as 33Pi incorporation after 60 mins by scintillation counting
Summary of the method: (§8)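 NEK2 reaction on RB-CTF substrate. Contains 70 mM HEPES-NaOH pH 7.5, 3 mM MgCl2/MnCl2, orthovanadate, 1.2 mM DTT, PEG and 1 µM [γ-33P]-ATP. Incubation is 30 °C, 60 min, followed by 2% H3PO4 stop, 0.9% NaCl washes and 33Pi scintillation counting. IC50 from 10 concentrations in singlicate.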

[12] = target: Serine/threonine-protein kinase Nek6 (Homo sapiens, UniProt Q9HC98); assay: Inhibition of recombinant NEK6 assessed as 33Pi incorporation after 60 mins by scintillation counting; summary of the method: as §2
[13] = target: Serine/threonine-protein kinase pim-1 (Homo sapiens, UniProt P11309); assay: Inhibition of recombinant PIM1 assessed as 33Pi incorporation after 60 mins by scintillation counting; summary of the method: as §2
[14] = target: Serine/threonine-protein kinase PLK1 (Homo sapiens, UniProt P53350); assay: Inhibition of recombinant PLK1 assessed as 33Pi incorporation after 60 mins by scintillation counting; summary of the method: as §5
[15] = target: Serine/threonine-protein kinase N1 (Homo sapiens, UniProt Q16512); assay: Inhibition of recombinant PRK1 assessed as 33Pi incorporation after 60 mins by scintillation counting; summary of the method: as §5
[16] = target: Proto-oncogene tyrosine-protein kinase Src (Homo sapiens, UniProt P12931); assay: Inhibition of recombinant SRC assessed as 33Pi incorporation after 60 mins by scintillation counting; summary of the method: as §3
[17] = target: Vascular endothelial growth factor receptor 2 (Homo sapiens, UniProt P35968); assay: Inhibition of recombinant VEGF-R2 assessed as 33Pi incorporation after 60 mins by scintillation counting; summary of the method: as §3
HUVEC = assay: Inhibition of VEGF-A induced HUVEC cell sprouting after 24 hrs by angiogenesis assay; format: functional, cell-based; conditions: Homo sapiens
Summary of the method: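 HUVEC spheroids (500 cells, formed overnight in hanging drops) embedded in collagen gel. Compound plus VEGF-A (25 ng/mL final) added after 30 min; 37 °C for 24 h, then paraformaldehyde fixation. Mean cumulative sprout length of 10 random spheroids per point; seven concentrations, 10 µM to 10 nM, in singlicate for IC50.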

K562 [18] = assay: Antiproliferative activity against human K562 cells after 24 hrs by MTT assay; format: functional, cell-based; conditions: for IC50: k562; summary of the method: as §1
[19] = target: NUAK family SNF1-like kinase 1 (Homo sapiens) (UniProt O60285); assay: as §4; summary of the method: as §5
[20] = target: Tyrosine-protein kinase receptor UFO (Homo sapiens) (UniProt P30530); assay: as §6; summary of the method: as §3
[21] = target: Serine/threonine-protein kinase Nek2 (Homo sapiens) (UniProt P51955); assay: as §7; summary of the method: as §8

Serine/threonine-protein kinase Nek6, sequence (Q9HC98 whole entry): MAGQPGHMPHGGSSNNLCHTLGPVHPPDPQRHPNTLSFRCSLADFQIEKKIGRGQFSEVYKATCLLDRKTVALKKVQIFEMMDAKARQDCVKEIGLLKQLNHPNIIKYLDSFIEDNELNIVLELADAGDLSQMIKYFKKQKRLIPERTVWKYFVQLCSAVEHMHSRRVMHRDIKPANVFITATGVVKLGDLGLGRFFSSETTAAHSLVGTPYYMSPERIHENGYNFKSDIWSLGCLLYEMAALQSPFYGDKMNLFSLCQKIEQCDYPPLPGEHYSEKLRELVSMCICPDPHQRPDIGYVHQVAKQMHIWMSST
RAC-alpha serine/threonine-protein kinase, sequence (P31749 whole entry): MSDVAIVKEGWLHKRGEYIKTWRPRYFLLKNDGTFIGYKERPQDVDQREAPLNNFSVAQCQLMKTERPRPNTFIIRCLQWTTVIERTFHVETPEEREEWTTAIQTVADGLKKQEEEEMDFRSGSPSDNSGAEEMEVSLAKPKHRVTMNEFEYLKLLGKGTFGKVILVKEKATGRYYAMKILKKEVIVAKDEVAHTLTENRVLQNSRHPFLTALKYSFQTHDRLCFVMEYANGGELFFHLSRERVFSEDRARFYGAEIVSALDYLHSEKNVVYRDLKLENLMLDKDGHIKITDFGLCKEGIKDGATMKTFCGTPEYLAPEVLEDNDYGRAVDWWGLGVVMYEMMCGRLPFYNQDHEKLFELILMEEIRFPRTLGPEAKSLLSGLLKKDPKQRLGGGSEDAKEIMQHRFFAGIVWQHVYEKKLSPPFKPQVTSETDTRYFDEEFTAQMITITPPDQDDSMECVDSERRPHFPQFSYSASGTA
Insulin-like growth factor 1 receptor, sequence (P08069 31-736 limits assumed): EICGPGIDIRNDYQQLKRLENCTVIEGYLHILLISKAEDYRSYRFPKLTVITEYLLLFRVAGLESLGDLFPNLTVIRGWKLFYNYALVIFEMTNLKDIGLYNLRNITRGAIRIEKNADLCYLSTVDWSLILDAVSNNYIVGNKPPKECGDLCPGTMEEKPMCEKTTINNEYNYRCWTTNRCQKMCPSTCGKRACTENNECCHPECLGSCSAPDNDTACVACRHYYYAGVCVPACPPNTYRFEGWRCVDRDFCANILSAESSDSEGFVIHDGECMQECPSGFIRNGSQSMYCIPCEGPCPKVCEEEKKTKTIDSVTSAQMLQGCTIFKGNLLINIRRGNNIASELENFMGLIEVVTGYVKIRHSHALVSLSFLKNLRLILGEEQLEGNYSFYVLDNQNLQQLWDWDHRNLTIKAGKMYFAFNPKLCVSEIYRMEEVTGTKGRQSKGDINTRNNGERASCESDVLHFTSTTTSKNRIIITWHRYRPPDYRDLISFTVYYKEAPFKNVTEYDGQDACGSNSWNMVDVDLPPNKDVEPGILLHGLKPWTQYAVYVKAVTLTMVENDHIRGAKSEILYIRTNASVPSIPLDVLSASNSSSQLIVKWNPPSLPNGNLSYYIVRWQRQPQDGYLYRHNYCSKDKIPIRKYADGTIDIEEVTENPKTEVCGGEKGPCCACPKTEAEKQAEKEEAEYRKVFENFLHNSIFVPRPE
Insulin-like growth factor 1 receptor, sequence (P08069 741-1367 limits assumed): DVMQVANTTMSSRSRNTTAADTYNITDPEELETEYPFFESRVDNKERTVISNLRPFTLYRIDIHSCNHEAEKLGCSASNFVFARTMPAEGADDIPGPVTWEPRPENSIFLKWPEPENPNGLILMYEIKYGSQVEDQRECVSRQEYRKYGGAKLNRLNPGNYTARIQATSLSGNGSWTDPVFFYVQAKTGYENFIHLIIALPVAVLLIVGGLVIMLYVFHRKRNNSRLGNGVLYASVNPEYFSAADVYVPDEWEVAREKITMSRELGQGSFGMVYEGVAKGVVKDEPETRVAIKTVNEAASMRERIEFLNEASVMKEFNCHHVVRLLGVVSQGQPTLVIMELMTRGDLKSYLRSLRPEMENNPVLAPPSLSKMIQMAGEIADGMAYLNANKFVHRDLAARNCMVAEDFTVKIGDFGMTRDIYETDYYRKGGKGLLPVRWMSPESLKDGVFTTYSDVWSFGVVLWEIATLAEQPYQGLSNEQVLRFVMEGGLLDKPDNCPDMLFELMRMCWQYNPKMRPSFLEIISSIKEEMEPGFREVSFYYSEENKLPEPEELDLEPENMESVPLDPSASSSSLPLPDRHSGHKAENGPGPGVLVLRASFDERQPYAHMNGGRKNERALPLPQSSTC
Aurora kinase B, sequence (Q96GD4 whole entry): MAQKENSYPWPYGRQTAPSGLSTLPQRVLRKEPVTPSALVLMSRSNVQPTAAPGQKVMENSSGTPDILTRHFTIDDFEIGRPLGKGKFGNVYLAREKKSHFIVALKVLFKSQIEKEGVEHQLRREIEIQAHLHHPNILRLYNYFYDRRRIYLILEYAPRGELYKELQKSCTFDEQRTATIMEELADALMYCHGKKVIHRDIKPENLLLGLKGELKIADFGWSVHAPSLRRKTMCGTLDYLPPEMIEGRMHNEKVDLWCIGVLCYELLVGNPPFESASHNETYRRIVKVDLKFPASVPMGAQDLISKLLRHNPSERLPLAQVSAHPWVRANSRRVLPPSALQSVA
Serine/threonine-protein kinase PLK1, sequence (P53350 whole entry): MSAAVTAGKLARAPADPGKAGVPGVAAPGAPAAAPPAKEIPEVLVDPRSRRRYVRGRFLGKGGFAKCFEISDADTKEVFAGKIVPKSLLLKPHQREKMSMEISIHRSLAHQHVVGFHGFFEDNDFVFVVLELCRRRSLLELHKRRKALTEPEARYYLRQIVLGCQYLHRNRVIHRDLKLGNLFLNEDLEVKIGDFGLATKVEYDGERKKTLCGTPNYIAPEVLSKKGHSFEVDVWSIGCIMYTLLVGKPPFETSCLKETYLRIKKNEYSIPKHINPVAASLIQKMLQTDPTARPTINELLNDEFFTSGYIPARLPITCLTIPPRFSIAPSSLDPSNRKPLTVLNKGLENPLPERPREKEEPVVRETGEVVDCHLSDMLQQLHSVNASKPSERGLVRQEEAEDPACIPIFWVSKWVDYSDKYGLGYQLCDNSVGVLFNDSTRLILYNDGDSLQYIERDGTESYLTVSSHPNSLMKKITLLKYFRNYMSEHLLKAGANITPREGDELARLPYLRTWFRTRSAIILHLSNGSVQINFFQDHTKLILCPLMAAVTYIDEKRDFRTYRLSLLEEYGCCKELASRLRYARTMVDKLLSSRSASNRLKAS
Proto-oncogene tyrosine-protein kinase Src, sequence (P12931 2-536 limits assumed): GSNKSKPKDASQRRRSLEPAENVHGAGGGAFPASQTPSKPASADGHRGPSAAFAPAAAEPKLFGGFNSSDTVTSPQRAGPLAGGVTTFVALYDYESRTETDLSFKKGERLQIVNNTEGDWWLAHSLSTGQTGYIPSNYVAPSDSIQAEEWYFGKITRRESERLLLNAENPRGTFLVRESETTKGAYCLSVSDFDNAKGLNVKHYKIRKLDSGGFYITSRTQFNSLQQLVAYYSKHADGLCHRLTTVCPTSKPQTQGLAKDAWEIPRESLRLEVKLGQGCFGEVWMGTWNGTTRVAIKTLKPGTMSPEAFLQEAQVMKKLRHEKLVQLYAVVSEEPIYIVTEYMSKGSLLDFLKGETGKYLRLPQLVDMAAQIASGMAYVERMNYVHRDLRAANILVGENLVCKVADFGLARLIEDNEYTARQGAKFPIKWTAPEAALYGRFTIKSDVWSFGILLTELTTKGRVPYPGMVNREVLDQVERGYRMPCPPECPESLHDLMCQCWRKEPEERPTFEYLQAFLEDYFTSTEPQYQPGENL
Dual specificity mitogen-activated protein kinase kinase 1, sequence (Q02750 whole entry): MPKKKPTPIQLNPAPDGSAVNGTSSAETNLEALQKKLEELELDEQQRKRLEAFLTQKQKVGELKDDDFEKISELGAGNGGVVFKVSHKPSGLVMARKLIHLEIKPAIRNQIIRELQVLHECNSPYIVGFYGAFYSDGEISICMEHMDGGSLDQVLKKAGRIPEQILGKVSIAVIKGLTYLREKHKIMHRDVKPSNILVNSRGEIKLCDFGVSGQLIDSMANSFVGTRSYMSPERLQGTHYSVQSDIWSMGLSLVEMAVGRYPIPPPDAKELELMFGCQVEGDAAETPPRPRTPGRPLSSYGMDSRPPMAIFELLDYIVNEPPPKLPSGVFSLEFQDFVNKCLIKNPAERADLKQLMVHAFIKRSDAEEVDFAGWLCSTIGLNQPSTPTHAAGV
Tyrosine-protein kinase receptor UFO (Homo sapiens), sequence (P30530 whole entry): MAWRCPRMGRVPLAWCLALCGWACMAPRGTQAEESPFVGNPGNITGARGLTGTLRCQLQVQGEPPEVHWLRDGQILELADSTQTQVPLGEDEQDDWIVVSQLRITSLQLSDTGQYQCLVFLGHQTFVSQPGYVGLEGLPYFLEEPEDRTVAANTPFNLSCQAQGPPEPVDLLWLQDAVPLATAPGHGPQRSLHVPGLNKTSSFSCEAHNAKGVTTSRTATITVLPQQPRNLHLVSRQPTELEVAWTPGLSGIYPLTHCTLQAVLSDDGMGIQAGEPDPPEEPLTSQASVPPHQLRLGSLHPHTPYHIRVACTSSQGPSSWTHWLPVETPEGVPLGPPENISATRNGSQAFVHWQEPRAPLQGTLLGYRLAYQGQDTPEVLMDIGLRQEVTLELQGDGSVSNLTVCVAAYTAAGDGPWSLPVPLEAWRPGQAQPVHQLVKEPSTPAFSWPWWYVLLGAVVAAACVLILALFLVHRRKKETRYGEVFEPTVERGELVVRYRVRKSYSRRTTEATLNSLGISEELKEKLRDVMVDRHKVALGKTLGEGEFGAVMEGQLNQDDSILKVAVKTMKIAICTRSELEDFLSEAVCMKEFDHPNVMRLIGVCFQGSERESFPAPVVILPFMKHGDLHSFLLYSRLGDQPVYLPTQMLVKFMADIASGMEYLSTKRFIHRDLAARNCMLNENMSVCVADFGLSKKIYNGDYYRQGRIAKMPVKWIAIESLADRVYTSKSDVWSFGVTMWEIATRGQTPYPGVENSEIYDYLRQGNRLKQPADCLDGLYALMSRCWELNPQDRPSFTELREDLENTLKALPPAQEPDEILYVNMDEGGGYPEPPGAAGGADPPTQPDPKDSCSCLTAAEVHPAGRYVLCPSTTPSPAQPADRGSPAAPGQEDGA
Tyrosine-protein kinase receptor UFO, sequence (P30530 whole entry): as above

Compound: C/C=C1\NC(=O)[C@H](Cc2ccccc2)NC(=O)[C@@H](C(C)C)NC(=O)[C@@H]([C@H](C)CC)NC(=O)[C@H](NC(=O)[C@H](NC(=O)[C@H](CCCN)NC(=O)[C@H]2CCCN2C(=O)[C@H](NC(=O)[C@@H](NC(=O)[C@@H](NC(=O)[C@H](NC(=O)CCCC(C)C)C(C)C)[C@@H](C)O)C(C)C)C(C)C)[C@H](C)CC)[C@H](C)OC(=O)[C@H](C(C)C)NC1=O [KAHALALIDE F]
- pIC50 (L5178Y): 5.37

Compound: C=Cc1c(C)cc(O)c2c1[C@H](O)[C@H]1OC(=O)[C@]3(C)CC[C@@H]4C[C@@]24[C@H]13 [ARTHRININ A]
- IC50 (L5178Y): Not Active
- IC50 (K562 [18]): Not Active
- IC50 (A2780 [2]): Not Active
- IC50 (A2780 [3]): Not Active

Compound: C=C[C@@]1(C)C=C2C(=O)C(O)=C3[C@](C)(C(=O)O)CC[C@@H]4C[C@]34[C@]2(O)C(=O)C1 [MYROCIN A]
- pIC50 (L5178Y): 5.56
- pIC50 (K562 [18]; Homo sapiens, K562, 24 h, read-out: IC50): 4.38
- pIC50 (A2780 [2]): 4.55
- pIC50 (A2780 [3]): 3.81
- inhibition [4]: inactive
- inhibition [5]: inactive
- inhibition [19]: inactive
- inhibition (Aurora kinase B): inactive
- inhibition [20]: inactive
- inhibition (Focal adhesion kinase 1): inactive
- inhibition [8]: inactive
- inhibition [9]: inactive
- inhibition [10]: inactive
- inhibition [21]: inactive
- inhibition [12]: inactive
- inhibition [13]: inactive
- inhibition [14]: inactive
- inhibition [15]: inactive
- inhibition [16]: inactive
- inhibition [17]: inactive
- pIC50 (HUVEC): 5.43

More lines, main results first:

- IC50 (K562 [1]): Not Active
- pIC50 (A2780 [2]): 5.36
- pIC50 (A2780 [3]): 4.59
- pIC50 [4]: < 4.00
- pIC50 [5]: 5.96
- pIC50 [6]: 4.81
- pIC50 (Aurora kinase B): 6.30
- pIC50 [7]: 5.18
- pIC50 (Focal adhesion kinase 1): 4.82
- pIC50 [8]: 5.07
- pIC50 [9]: < 4.00
- pIC50 [10]: 5.36
- pIC50 [11]: 4.08
- pIC50 [12]: 4.17
- pIC50 [13]: 6.52
- pIC50 [14]: 5.06
- pIC50 [15]: 4.34
- pIC50 [16]: 4.89
- pIC50 [17]: 6.10
Compound: Cc1c(O)c(O)cc2oc3cc(O)cc(O)c3c(=O)c12 [ANOMALIN A]
- pIC50 (L5178Y): 6.40
- pIC50 (HUVEC): 5.74

- IC50 (K562 [18]): Not Active
- IC50 (A2780 [2]): Not Active
- IC50 (A2780 [3]): Not Active
Compound: Cc1cc(O)c2c(c1)[C@H](O)[C@H]1OC(=O)[C@]3(C)CC[C@@H]4C[C@@]24[C@H]13 [ARTHRININ C]
- IC50 (L5178Y): Not Active
